Screens: PubChem BioAssay, several laboratories
T cruzi inh: blocks replication of Trypanosoma cruzi. AID 1885. T. cruzi beta-gal in NIH3T3, luminescence, 90 h. actives 1.4% (n = 300,000). inhibition, % (test concentration not listed);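 active means mean inhibition across valid replicates above about 55%, limit read from the data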;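 further: signal also drops with host cell toxicity which is not excluded here; 0% = plate median of DMSO wells and 100% = zero luminescence signal; higher percent means less beta-gal luminescence so fewer parasites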
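Test system: β-gal T. cruzi (Tulahuen C4) inside NIH/3T3 cells / Quantity: 5,000 cells/well / Measured by: luminescence from GalScreen with 0.05% NP40, read after 60 min / Medium: DMEM plus 2% FBS / Measure: parasite load inhibition, % / Reagent: Tulahuen C4 trypomastigotes, 5000/well / Schedule: co-culture of at least 90 h after 3 h attachment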
CSC inhib: blocks cancer stem cells; cancer stem cell-like cells viability, luminescence; inhibition, % at 7.5 µM; actives 1.1% (n = 300,000); AID 2717; in the data active means inhibition above about 75%; tested in HMLE shEcad cells
Beta apoptosis: blocks beta cell apoptosis; protection from apoptosis, % (concentration not given with the values); INS-1E cytokine-induced death, ATP luminescence, 48 h; percent of positive-control rescue, neutral wells zero; actives 0.8% (n = 300,000); AID 435005;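 active means Every replicate reaches about 75%, or at least half do and their mean reaches it too, limit read from the data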;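 further: 0% = cytokine-treated negative control wells and 100% = positive control rescue; higher means more ATP so stronger rescue from cytokine killing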
Efflux pump inh: antifungal efflux pump inhibition, Nile Red retention; S. cerevisiae Candida pump triplex; inhibition, % at 10 µM; actives 0.44% (n = 330,000); AID 485275;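 active means plate passing quality check with inhibition over a set limit, or well fluorescence over plate mean plus 4 SD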;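 further: Nile Red retained in pooled yeast measured as flow cytometry median fluorescence; 0% = buffer negative control and 100% = Enniatin B positive control; higher means more Nile Red kept so more efflux inhibition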
SUMO Mot1 rescue: inhibitors of SUMOylation pathway: yeast Mot1-301 growth rescue; S. cerevisiae Mot1-301 growth rescue, ATP luminescence, 38.5C; percent above DMSO median, 100 means doubled; growth rescue, % at 18.8 µM; actives 1% (n = 320,000);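 active means every valid replicate shows activation above 250% relative to neutral control wells; inactive means the rest, any valid replicate at or below 250%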;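 further: OY570 slx delta 5 strain wells were the positive control but not used for scaling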
WT yeast gro inh: growth inhibition of WT yeast, mitochondrial fusion screen; mitochondrial fusion phenotypic screen, WT strain; inhibition, % at 10 µM; actives 2.1% (n = 190,000); in the data active means inhibition above about 58%; tested in S. cerevisiae
An asterisk follows results filed as active. In the library only some 4.8% were active in any assay of this set; here they are far more common.

For Cc1cc(C)c(S(=O)(=O)c2c(C)cccc2C)c(Cl)n1 the results were T cruzi inh 47, CSC inhib 1, Beta apoptosis -2, Efflux pump inh 0, SUMO Mot1 rescue 1 and WT yeast gro inh 16.
Screening Cc1ccc(-n2cc(CNCCCn3ccnc3C)c(-c3ccc(F)cc3)n2)cc1 returned T cruzi inh 84*, CSC inhib -1, Beta apoptosis 7, Efflux pump inh 0, SUMO Mot1 rescue 4 and WT yeast gro inh 43.
Screening CN(CC(O)Cn1cnc2c1c(=O)n(C)c(=O)n2C)c1ccccc1 (stereo unspecified) returned T cruzi inh -4, CSC inhib -9, Beta apoptosis -3, Efflux pump inh 0, SUMO Mot1 rescue 3 and WT yeast gro inh -13.
`CCc1c(C#N)c(SCCC(=O)Nc2ccc(F)cc2)nc2c1C(=O)CC(C)(C)C2` gave T cruzi inh 56*, CSC inhib 36, Beta apoptosis -6, Efflux pump inh 0, SUMO Mot1 rescue 5 and WT yeast gro inh 13.
O=C(N/N=C/c1sc(N2CCOCC2)nc1-c1ccccc1)c1cccc(S(=O)(=O)N2CCCC2)c1 was read as T cruzi inh 77*, CSC inhib 26, Beta apoptosis 107*, Efflux pump inh 0, SUMO Mot1 rescue -7 and WT yeast gro inh -19.
`Cc1ccc(S(=O)(=O)c2nc(S(=O)(=O)c3ccc(C)cc3)c(NCc3ccco3)s2)cc1` gave T cruzi inh 26, CSC inhib -4, Beta apoptosis -15, Efflux pump inh 0, SUMO Mot1 rescue 2 and WT yeast gro inh 15.
`Cc1cc(C)c(C)c(S(=O)(=O)N2C(=S)NC(=O)C2C(C)C)c1C` (stereo unspecified) gave T cruzi inh 7, CSC inhib -12, Beta apoptosis 7, Efflux pump inh 0, SUMO Mot1 rescue 324 and WT yeast gro inh 25.
`Clc1ccc(CSc2nnc(-c3ccncc3)s2)cc1` gave T cruzi inh 59*, CSC inhib 3, Beta apoptosis -6, Efflux pump inh 0 and SUMO Mot1 rescue -16.
CC(=O)c1ccc(N2CCN(C(=O)C3CCN(S(=O)(=O)c4ccc5c(c4)CC(C)N5C(C)=O)CC3)CC2)cc1 (stereo unspecified) was read as T cruzi inh 17, CSC inhib -1, Beta apoptosis 6, Efflux pump inh 0 and SUMO Mot1 rescue 193.
`COc1ccc(C(=O)O/N=C(\N)Cc2ccc(Cl)c(Cl)c2)cc1OC` gave T cruzi inh 39, CSC inhib -4, Beta apoptosis 7, Efflux pump inh 0, SUMO Mot1 rescue -6 and WT yeast gro inh 94*.
For CCOC(=O)c1c(CSc2ccccc2)n(C)c2cc(Br)c(OCC(O)CNC(CO)(CO)CO)cc12 (stereo unspecified) the results were T cruzi inh 27, CSC inhib 100*, Beta apoptosis -1, Efflux pump inh 0, SUMO Mot1 rescue -11 and WT yeast gro inh -14.
Screening COc1cc2c(cc1NC(=O)C(C)NCc1ccccc1)oc1ccccc12 (stereo unspecified) returned T cruzi inh 13, CSC inhib 36, Beta apoptosis -2, Efflux pump inh 0, SUMO Mot1 rescue 200 and WT yeast gro inh 68*.
For Cc1ccc(-c2cc(-c3n[nH]c(=S)n3C)c3ccccc3n2)cc1 the results were T cruzi inh 19, CSC inhib -5, Beta apoptosis 6, Efflux pump inh 0, SUMO Mot1 rescue 96 and WT yeast gro inh 70*.
COc1ccccc1OCCCCN1CCCCC1 was read as T cruzi inh 18, CSC inhib 3, Beta apoptosis -3, Efflux pump inh 0 and SUMO Mot1 rescue -6.
For C/C(=N\Nc1nc(C(C)(C)C)cs1)c1ccc(O)cc1 the results were T cruzi inh 22, CSC inhib 13, Beta apoptosis 5, Efflux pump inh 0 and SUMO Mot1 rescue -18.
`CCOc1ccc(-c2nc(N)ncc2Oc2ccc(OC)cc2)c(O)c1` gave T cruzi inh 14, CSC inhib -1, Beta apoptosis -22, Efflux pump inh 0 and SUMO Mot1 rescue 1.
